TRPC4 act: activators of mouse TRPC4 channel, primary screen, Fluo4 calcium, HEK293 TRPC4beta/mu-opioid cells | Short transient receptor potential channel 4 (Mus musculus), Q9QUQ5 | B-score at 10 µM | Fluo4 calcium fluorescence; active compounds read high | 310,000 tested, 0.49% active;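 active = B-score above 5 SD of library B-scores, and initial fluorescence ratio not above library mean plus 5 SD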;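 also: positive B-score marks a calcium rise read as TRPC4 activation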
Target sequence (Q9QUQ5 whole entry, looked up): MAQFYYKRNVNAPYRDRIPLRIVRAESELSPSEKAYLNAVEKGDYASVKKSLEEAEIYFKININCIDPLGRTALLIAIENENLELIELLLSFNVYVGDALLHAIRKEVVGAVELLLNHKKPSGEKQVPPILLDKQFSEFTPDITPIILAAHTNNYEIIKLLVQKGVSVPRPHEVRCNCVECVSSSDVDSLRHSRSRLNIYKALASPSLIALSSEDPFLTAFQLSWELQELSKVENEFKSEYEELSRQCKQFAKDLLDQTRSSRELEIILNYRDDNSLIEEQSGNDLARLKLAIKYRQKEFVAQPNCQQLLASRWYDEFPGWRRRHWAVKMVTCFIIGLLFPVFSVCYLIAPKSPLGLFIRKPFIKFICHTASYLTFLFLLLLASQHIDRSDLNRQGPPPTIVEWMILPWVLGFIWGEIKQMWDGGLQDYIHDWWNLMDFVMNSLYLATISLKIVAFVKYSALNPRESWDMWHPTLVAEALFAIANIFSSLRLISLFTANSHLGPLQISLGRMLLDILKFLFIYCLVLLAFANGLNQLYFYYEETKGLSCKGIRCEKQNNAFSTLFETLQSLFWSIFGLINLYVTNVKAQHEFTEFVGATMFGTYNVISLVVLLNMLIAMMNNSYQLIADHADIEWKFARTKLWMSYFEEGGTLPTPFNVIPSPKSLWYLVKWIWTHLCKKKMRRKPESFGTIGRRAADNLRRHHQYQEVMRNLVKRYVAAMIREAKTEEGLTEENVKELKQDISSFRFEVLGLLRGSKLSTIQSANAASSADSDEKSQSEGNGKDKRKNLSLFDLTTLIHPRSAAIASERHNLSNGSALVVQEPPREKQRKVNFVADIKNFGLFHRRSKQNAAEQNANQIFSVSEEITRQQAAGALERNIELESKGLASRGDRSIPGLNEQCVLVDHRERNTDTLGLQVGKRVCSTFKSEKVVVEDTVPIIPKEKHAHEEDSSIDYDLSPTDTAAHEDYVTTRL
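Material: TRPC4beta and mu-opioid receptor HEK293 stable cells | Incubation: 45 min room-temperature Fluo4 loading, 110 s read | Detection: Kinetic Fluo4 calcium fluorescence | Measure: Integrated baseline-normalised fluorescence ratio, converted to per-well B score | Benchmarks: Low control buffer alone, high control maximal DAMGO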
TRPC4 potent: positive allosteric modulators of TRPC4, primary screen, cell-based, mouse TRPC4beta, HEK293 mu-opioid, Fluo-4 calcium; DAMGO EC20, Fluo-4 Ca2+ flux; active compounds read high; 310,000 tested, 0.42% active; AID 2227, 2009; B-score at 10 µM;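 active = B-score of calcium response area above 5 SD of library B-scores, with initial fluorescence ratio within 5 SD of library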;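 also: B-score of integrated fluorescence ratio over time as area under calcium response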
TRPC6 activator: mouse TRPC6 channel activators, primary screen, cell-based, HEK293, membrane potential dye; 310,000 tested, 0.13% active; B-score at 10 µM; Short transient receptor potential channel 6 (Mus musculus), Q61143; HEK293-TRPC6 membrane potential dye fluorescence; active compounds read high;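 active = B-score of the integrated fluorescence ratio above library mean plus 3 SD, and starting fluorescence ratio within library mean plus 5 SD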;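 also: higher score means more depolarization so channel activation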
TRPC6 inhibitor: mouse TRPC6 channel inhibitors, primary screen, cell-based, HEK293, membrane potential dye. ACh-evoked depolarization; active compounds read low. AID 2553, 2010. 310,000 tested, 1.1% active. Short transient receptor potential channel 6 (Mus musculus), Q61143. B-score at 10 µM;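 active = B-score under library mean minus 3 SD, initial fluorescence not abnormally high, positive integrated signal ratio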;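 also: B-score derived from integrated fluorescence ratio over the kinetic read; more negative B-score means stronger inhibition of depolarization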
TRPC4 inh: inhibitors of mouse TRPC4 channel, primary screen, Fluo4 calcium, HEK293 TRPC4beta/mu-opioid cells; DAMGO-evoked Fluo4 calcium flux; active compounds read low; Short transient receptor potential channel 4 (Mus musculus), Q9QUQ5; 300,000 tested, 0.39% active; B-score at 10 µM;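 active = B-score over 3 SD under the library average, no early fluorescence shift, positive overall ratio signal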
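material = TRPC4beta/mu-opioid receptor HEK293 cell line | probe or stimulus = sequential submaximal and maximal DAMGO stimulation | compound dosing = one concentration per compound | measured by = Fluo4 Ca2+ flux fluorescence | evaluation = integrated fluorescence ratio relative to baseline, converted to per-well B score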
Numbers without * were called inactive. Compounds with a hit are over-represented: about 2.3% of the library has one in this group of screens.

Results for CCN1CCN(c2nc(C)c3c(n2)CC(C)CC3=O)CC1 (configuration not stated) ?
TRPC4 act: inactive; TRPC4 potent: 15*; TRPC6 activator: inactive; TRPC6 inhibitor: inactive; TRPC4 inh: inactive

How did O=C(CCCN=C1NS(=O)(=O)c2ccccc21)OCC(=O)c1ccc(F)cc1 do in these assays?
TRPC4 act: 48*; TRPC4 potent: inactive; TRPC6 activator: inactive; TRPC6 inhibitor: inactive; TRPC4 inh: inactive

What do the screens show for `CCc1cccc(OCC(=O)Nc2c[nH]c(=O)[nH]c2=O)c1`?
TRPC4 act: inactive; TRPC4 potent: inactive; TRPC6 activator: inactive; TRPC6 inhibitor: inactive; TRPC4 inh: inactive

How did CCn1c(=O)c(C(=O)NNC(=O)c2ccccc2Cl)c(O)c2ccccc21 do in these assays?
TRPC4 act: 51*; TRPC4 potent: inactive; TRPC6 activator: inactive; TRPC6 inhibitor: inactive; TRPC4 inh: inactive

Results for CN(CC(=O)Nc1ccc(F)cc1)C(=O)COC(=O)c1ccccc1 ?
TRPC4 act: inactive; TRPC4 potent: 106*; TRPC6 activator: inactive; TRPC6 inhibitor: inactive; TRPC4 inh: inactive

How did Cc1ccc(NC(=O)CCc2nnc3ccc(NCc4ccco4)nn23)cc1 do in these assays?
TRPC4 act: inactive; TRPC4 potent: inactive; TRPC6 activator: inactive; TRPC6 inhibitor: inactive; TRPC4 inh: inactive

How did NC(=O)N=Nc1c(O)[nH]c2c(Br)cc(Br)cc12 do in these assays?
TRPC4 act: inactive; TRPC4 potent: 11*; TRPC6 activator: inactive; TRPC6 inhibitor: inactive; TRPC4 inh: inactive

What do the screens show for `CCOC(=O)Cc1nnc(NC(=O)CSc2nnc3c4ccccc4n(C(C)C)c3n2)s1`?
TRPC4 act: inactive; TRPC4 potent: inactive; TRPC6 activator: inactive; TRPC6 inhibitor: inactive; TRPC4 inh: inactive

What do the screens show for `Cn1c(-c2ccccc2)cnc1NCc1ccc(F)cc1`?
TRPC4 act: inactive; TRPC4 potent: inactive; TRPC6 activator: inactive; TRPC6 inhibitor: inactive; TRPC4 inh: -7*

How did O=C(O)CC(CC(=O)NCC(O)c1ccccc1)c1ccccc1 (configuration not stated) do in these assays?
TRPC4 act: inactive; TRPC4 potent: inactive; TRPC6 activator: inactive; TRPC6 inhibitor: inactive; TRPC4 inh: inactive

What do the screens show for `Cc1cc2cc(C#N)c(NCCNC(=S)NCCCN3CCOCC3)nc2cc1C`?
TRPC4 act: inactive; TRPC4 potent: inactive; TRPC6 activator: inactive; TRPC6 inhibitor: inactive; TRPC4 inh: -6*

What do the screens show for `CN(CCCC(=O)Nc1ccc(Br)cc1F)S(=O)(=O)c1ccccc1`?
TRPC4 act: inactive; TRPC4 potent: inactive; TRPC6 activator: inactive; TRPC6 inhibitor: inactive; TRPC4 inh: inactive

What do the screens show for `Cc1cc2[nH]c(=O)c(=O)[nH]c2cc1S(=O)(=O)Nc1cccc(F)c1`?
TRPC4 act: inactive; TRPC4 potent: inactive; TRPC6 activator: inactive; TRPC6 inhibitor: inactive; TRPC4 inh: inactive

Results for CC(=O)c1cccc(N(C(=O)CNC(=O)c2ccco2)C(C(=O)NCC2CCCO2)c2ccccc2)c1 (configuration not stated) ?
TRPC4 act: inactive; TRPC4 potent: 11*; TRPC6 activator: inactive; TRPC6 inhibitor: inactive; TRPC4 inh: inactive

What do the screens show for `CCN(CC)S(=O)(=O)c1cccc(-c2nnc(SCC(=O)NC3CCCCCCC3)n2N)c1`?
TRPC4 act: inactive; TRPC4 potent: inactive; TRPC6 activator: inactive; TRPC6 inhibitor: inactive; TRPC4 inh: inactive

What do the screens show for `CC(C)(C)c1cc(O)c(C(C)(C)C)cc1O`?
TRPC4 act: 94*; TRPC4 potent: inactive; TRPC6 activator: inactive; TRPC6 inhibitor: inactive; TRPC4 inh: inactive

What do the screens show for `C/C(N)=C(/C#N)C(=O)COC(=O)CC12CC3CC(CC(C3)C1)C2`?
TRPC4 act: inactive; TRPC4 potent: inactive; TRPC6 activator: inactive; TRPC6 inhibitor: inactive; TRPC4 inh: -7*

Results for CN(C)C(CNC(=O)c1ccc(Br)cc1)c1ccco1 (configuration not stated) ?
TRPC4 act: 63*; TRPC4 potent: inactive; TRPC6 activator: inactive; TRPC6 inhibitor: inactive; TRPC4 inh: inactive

How did Cc1nc2c3cc(Cl)ccc3n(CCN3CCCCC3)c2s1 do in these assays?
TRPC4 act: inactive; TRPC4 potent: inactive; TRPC6 activator: inactive; TRPC6 inhibitor: inactive; TRPC4 inh: -6*

Results for CCOCCCNC(=O)Cn1cnc2c(cnn2-c2ccc(C)c(C)c2)c1=O ?
TRPC4 act: inactive; TRPC4 potent: inactive; TRPC6 activator: inactive; TRPC6 inhibitor: inactive; TRPC4 inh: inactive

Results for CCCC(=O)NC(c1ccccc1)c1ccc2cccnc2c1O (configuration not stated) ?
TRPC4 act: inactive; TRPC4 potent: inactive; TRPC6 activator: inactive; TRPC6 inhibitor: -5.8*; TRPC4 inh: inactive

What do the screens show for `Cc1c(S(=O)(=O)Nc2cccc3ccccc23)c(=O)n(C)c(=O)n1C`?
TRPC4 act: inactive; TRPC4 potent: inactive; TRPC6 activator: inactive; TRPC6 inhibitor: inactive; TRPC4 inh: inactive

What do the screens show for `CCC(c1nnc(SCC(=O)Nc2cc(S(C)(=O)=O)ccc2Cl)n1Cc1ccccc1)N(C)C` (configuration not stated)?
TRPC4 act: inactive; TRPC4 potent: inactive; TRPC6 activator: inactive; TRPC6 inhibitor: inactive; TRPC4 inh: inactive

Results for CCC(=O)N1CCc2cc(S(=O)(=O)NCCN3CCCCC3CC)ccc21 (configuration not stated) ?
TRPC4 act: inactive; TRPC4 potent: inactive; TRPC6 activator: inactive; TRPC6 inhibitor: inactive; TRPC4 inh: -9*

Results for CC1CC(C)CN(CCCNC(=O)CCC(=O)N2CC(C)Oc3ccccc32)C1 (configuration not stated) ?
TRPC4 act: 53*; TRPC4 potent: inactive; TRPC6 activator: inactive; TRPC6 inhibitor: inactive; TRPC4 inh: inactive

Results for CC(C)OC(=O)c1cccnc1SCC(=O)N(C)c1ccccc1 ?
TRPC4 act: inactive; TRPC4 potent: inactive; TRPC6 activator: inactive; TRPC6 inhibitor: inactive; TRPC4 inh: inactive

How did Cc1ccc(C2(CCN)CCOC(C(C)C)C2)cc1 (configuration not stated) do in these assays?
TRPC4 act: inactive; TRPC4 potent: inactive; TRPC6 activator: inactive; TRPC6 inhibitor: inactive; TRPC4 inh: inactive

Compound activity: PubChem, Johns Hopkins Ion Channel Center
